Calls of active or inactive are those of the source. The calls are words filed in the database; no cut-off is given here.
Experiments:
Saccharomyces cerevisiae = experiment: Antimicrobial activity against Saccharomyces cerevisiae ATCC 9763 assessed as zone of inhibition at 30 uL for 24 hrs at 30 degC by disk diffusion test; format: functional, organism-based
How it was run: (§1)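 Agar well diffusion on Mueller Hinton agar seeded with 0.1 mL broth culture (18–24 h), adjusted to 0.5 McFarland (about 1×10^8 bacteria or 1×10^6 yeast cells/mL). A 6 mm well is filled with 30 µL of compound from a fresh 1000 µg/mL DMSO stock. Plates are held at 30 °C for 24 h and inhibition zone diameter is read in mm.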

Escherichia coli = experiment: Antimicrobial activity against Escherichia coli ATCC 25922 assessed as zone of inhibition at 30 uL for 24 hrs at 37 degC by disk diffusion test; format: functional, organism-based
How it was run: (§2)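 Compound (30 µL of a fresh 1000 µg/mL DMSO stock) goes into a 6 mm well cut in Mueller Hinton agar inoculated with 0.1 mL broth culture adjusted to 0.5 McFarland (about 1×10^8 cells/mL). Plates are incubated 24 h at 37 °C, then zone of inhibition diameter is measured in mm.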

Klebsiella pneumoniae = experiment: Antimicrobial activity against Klebsiella pneumoniae ATCC 13882 assessed as zone of inhibition at 30 uL for 24 hrs at 37 degC by disk diffusion test; format: functional, organism-based; how it was run: as §2
[1] = tested on: Staphylococcus epidermidis; experiment: Antimicrobial activity against Staphylococcus epidermidis ATCC 12228 assessed as zone of inhibition at 30 uL for 24 hrs at 37 degC by disk diffusion test; format: functional, organism-based; how it was run: as §2
HL-60 [2] = experiment: Antiproliferative activity against human HL60 cells after 24 and 72 hrs by MTT assay; format: functional, cell-based
How it was run: (§3)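 ATCC human cell lines are kept in RPMI, DMEM or McCoy's 5A with 10–15% heat-inactivated FCS at 37 °C and 5% CO2. They are seeded at 1×10^4–1×10^5 cells/mL in 48-well plates and exposed to 0.5, 10, 20 or 40 µM. Viability is read by MTT (590 nm) at 24 and 72 h. Growth is expressed relative to untreated cells and IC50 is fitted, in triplicate.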

Staphylococcus aureus = experiment: Antimicrobial activity against Staphylococcus aureus ATCC 25923 assessed as zone of inhibition at 30 uL for 24 hrs at 37 degC by disk diffusion test; format: functional, organism-based; how it was run: as §2
HT-29 [3] = experiment: Induction of apoptosis in human HT-29 cells at 20 uM after 48 hrs by Hoechst 33258/propidium iodide staining based phase contrast microscopic analysis; format: functional
How it was run: (§4)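 Cells in 48-well plates treated with 0.5, 10, 20 or 40 µM for 24 and 48 h. Values are read at 48 h, 20 µM for test agents and 0.5 µM for controls. Staining is Hoechst 33258/propidium iodide double staining with fluorescence microscopy. Blue nuclei are viable or early-to-mid apoptotic, and pink nuclei are late apoptotic or necrotic. Apoptosis and necrosis are scored from chromatin condensation as % of cells. Cells are grown at 37 °C in 5% CO2 in RPMI, DMEM or McCoy's 5A with 10–15% heat-inactivated FCS.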

MCF7 [4] = experiment: Induction of necrosis in human MCF7 cells at 20 uM after 48 hrs by Hoechst 33258/propidium iodide staining based phase contrast microscopic analysis; format: functional; how it was run: as §4
Caco-2 [5] = experiment: Antiproliferative activity against human Caco2 cells after 24 and 72 hrs by MTT assay; format: functional, cell-based; how it was run: as §3
Caco-2 [6] = experiment: Induction of apoptosis in human Caco2 cells at 20 uM after 48 hrs by Hoechst 33258/propidium iodide staining based phase contrast microscopic analysis; format: functional; how it was run: as §4
HT-29 [7] = experiment: Induction of necrosis in human HT-29 cells at 20 uM after 48 hrs by Hoechst 33258/propidium iodide staining based phase contrast microscopic analysis; format: functional; how it was run: as §4
Cyberlindnera jadinii = experiment: Antimicrobial activity against Candida utilis ATCC 9950 assessed as zone of inhibition at 30 uL for 24 hrs at 30 degC by disk diffusion test; format: functional, organism-based; how it was run: as §1
Nakaseomyces glabratus = experiment: Antimicrobial activity against Candida glabrata assessed as zone of inhibition at 30 uL for 24 hrs at 30 degC by disk diffusion test; format: functional, organism-based; how it was run: as §1
Pseudomonas aeruginosa = experiment: Antimicrobial activity against Pseudomonas aeruginosa ATCC 35032 assessed as zone of inhibition at 30 uL for 24 hrs at 37 degC by disk diffusion test; format: functional, organism-based; how it was run: as §2
Bacillus thuringiensis [8] = experiment: Antimicrobial activity against Bacillus thuringiensis assessed as zone of inhibition at 30 uL for 24 hrs at 30 degC by disk diffusion test; format: functional; how it was run: as §1
Bacillus cereus [9] = experiment: Antimicrobial activity against Bacillus cereus ATCC 11778 assessed as zone of inhibition at 30 uL for 24 hrs at 30 degC by disk diffusion test; format: functional; how it was run: as §1
MCF7 [10] = experiment: Antiproliferative activity against human MCF7 cells after 24 and 72 hrs by MTT assay; format: functional, cell-based; how it was run: as §3
SAOS-2 [11] = experiment: Induction of necrosis in human Saos2 cells at 20 uM after 48 hrs by Hoechst 33258/propidium iodide staining based […] microscopic analysis; format: functional; how it was run: as §4
Candida albicans = experiment: Antimicrobial activity against Candida albicans ATCC 10231 assessed as zone of inhibition at 30 uL for 24 hrs at 30 degC by disk diffusion test; format: functional, organism-based; how it was run: as §1
Bacillus thuringiensis [12] = experiment: Antimicrobial activity against Bacillus thuringiensis for 24 hrs by microdillution method; format: functional
How it was run: (§5)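 Broth microdilution. Compound is dissolved in DMSO (2 mg/mL) and diluted in Mueller Hinton broth as two-fold serial dilutions from 256 to 0.125 µg/mL. Bacteria are pre-grown in nutrient broth at 30 °C, and the final inoculum is about 10^6 cfu/mL. Tests are incubated 37 °C for 24 h. MIC is the lowest concentration giving complete inhibition. Streptomycin is the positive control.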

Enterococcus faecalis = experiment: Antimicrobial activity against Enterococcus faecalis ATCC 29212 assessed as zone of inhibition at 30 uL for 24 hrs at 37 degC by disk diffusion test; format: functional, organism-based; how it was run: as §2
Candida tropicalis = experiment: Antimicrobial activity against Candida tropicalis assessed as zone of inhibition at 30 uL for 24 hrs at 30 degC by disk diffusion test; format: functional, organism-based; how it was run: as §1
HL-60 [13] = experiment: Induction of apoptosis in human HL60 cells at 20 uM after 48 hrs by Hoechst 33258/propidium iodide staining based phase contrast microscopic analysis; format: functional; how it was run: as §4
HeLa [14] = experiment: Antiproliferative activity against human HeLa cells after 24 and 72 hrs by MTT assay; format: functional, cell-based; how it was run: as §3
Proteus vulgaris = experiment: Antimicrobial activity against Proteus vulgaris ATCC 33420 assessed as zone of inhibition at 30 uL for 24 hrs at 37 degC by disk diffusion test; format: functional, organism-based; how it was run: as §2
Micrococcus luteus = experiment: Antimicrobial activity against Micrococcus luteus ATCC 9341 assessed as zone of inhibition at 30 uL for 24 hrs at 30 degC by disk diffusion test; format: functional, organism-based; how it was run: as §1
Salmonella typhimurium = experiment: Antimicrobial activity against Salmonella typhimurium ATCC 14028 assessed as zone of inhibition at 30 uL for 24 hrs at 37 degC by disk diffusion test; format: functional, organism-based; conditions: Salmonella enterica subsp. enterica serovar Typhimurium; how it was run: as §2
[15] = Antiproliferative activity against human Saos2 cells after 24 and 72 hrs by MTT assay; format: functional, cell-based; conditions: SAOS-2; how it was run: as §3
HL-60 [16] = experiment: Induction of necrosis in human HL60 cells at 20 uM after 48 hrs by Hoechst 33258/propidium iodide staining based phase contrast microscopic analysis; format: functional; how it was run: as §4
HT-29 [17] = experiment: Antiproliferative activity against human HT-29 cells after 24 and 72 hrs by MTT assay; format: functional, cell-based; how it was run: as §3
HeLa [18] = experiment: Induction of apoptosis in human HeLa cells at 20 uM after 48 hrs by Hoechst 33258/propidium iodide staining based phase contrast microscopic analysis; format: functional; how it was run: as §4
MCF7 [19] = experiment: Induction of apoptosis in human MCF7 cells at 20 uM after 48 hrs by Hoechst 33258/propidium iodide staining based phase contrast microscopic analysis; format: functional; how it was run: as §4
Bacillus subtilis [20] = experiment: Antimicrobial activity against Bacillus subtilis ATCC 6633 assessed as zone of inhibition at 30 uL for 24 hrs at 30 degC by disk diffusion test; format: functional; how it was run: as §1
HeLa [21] = experiment: Induction of necrosis in human HeLa cells at 20 uM after 48 hrs by Hoechst 33258/propidium iodide staining based phase contrast microscopic analysis; format: functional; how it was run: as §4
Bacillus subtilis [22] = experiment: Antimicrobial activity against Bacillus subtilis ATCC 6633 for 24 hrs by microdillution method; format: functional; how it was run: as §5
Caco-2 [23] = experiment: Induction of necrosis in human Caco2 cells at 20 uM after 48 hrs by Hoechst 33258/propidium iodide staining based phase contrast microscopic analysis; format: functional; how it was run: as §4
SAOS-2 [24] = experiment: Induction of apoptosis in human Saos2 cells at 20 uM after 48 hrs by Hoechst 33258/propidium iodide staining based phase contrast microscopic analysis; format: functional; how it was run: as §4
Bacillus cereus [25] = experiment: Antimicrobial activity against Bacillus cereus ATCC 11778 for 24 hrs by microdillution method; format: functional; how it was run: as §5

In the case of `CC1(C)CC[C@]2(C(=O)OCc3ccccc3)CC[C@]3(C)C(=CC[C@@H]4[C@@]5(C)CC[C@H](O)[C@@](C)(/C=N/NC(N)=S)[C@@H]5CC[C@]43C)[C@@H]2C1`, the “diameter of the inhibition zone (DIZ)” value (Saccharomyces cerevisiae) is reported as “inactive”, the “diameter of the inhibition zone (DIZ)” value (Escherichia coli) is reported as “inactive” and the “diameter of the inhibition zone (DIZ)” value (Klebsiella pneumoniae) is reported as “inactive”. For the same molecule, the “diameter of the inhibition zone (DIZ)” value [1] was “inactive”, the IC50 (HL-60 [2]) was 6.21 µM and the “diameter of the inhibition zone (DIZ)” value (Staphylococcus aureus) was “inactive”. The Activity (HT-29 [3]) was 2%, the Activity (MCF7 [4]) was 63% and the IC50 (Caco-2 [5]) was 36.5 µM. For the same molecule, the Activity (Caco-2 [6]) was 4%, the Activity (HT-29 [7]) was 32% and the “diameter of the inhibition zone (DIZ)” value (Cyberlindnera jadinii) was “inactive”. For the same molecule, the “diameter of the inhibition zone (DIZ)” value (Nakaseomyces glabratus) was “inactive”, the “diameter of the inhibition zone (DIZ)” value (Pseudomonas aeruginosa) was “inactive” and the “diameter of the inhibition zone (DIZ)” value (Bacillus thuringiensis [8]) was “inactive”. For the same molecule, the “diameter of the inhibition zone (DIZ)” value (Bacillus cereus [9]) was “inactive”, the IC50 (MCF7 [10]) was 6.05 µM and the Activity (SAOS-2 [11]) was 41%. The “diameter of the inhibition zone (DIZ)” value (Candida albicans) was “inactive”, the MIC (Bacillus thuringiensis [12]) was “inactive” and the “diameter of the inhibition zone (DIZ)” value (Enterococcus faecalis) was “inactive”. The “diameter of the inhibition zone (DIZ)” value (Candida tropicalis) was “inactive”, the Activity (HL-60 [13]) was 2% and the IC50 (HeLa [14]) was 23.6 µM. For the same molecule, the “diameter of the inhibition zone (DIZ)” value (Proteus vulgaris) was “inactive”, the “diameter of the inhibition zone (DIZ)” value (Micrococcus luteus) was “inactive” and the “diameter of the inhibition zone (DIZ)” value (Salmonella typhimurium) was “inactive”. The IC50 [15] was 6.97 µM, the Activity (HL-60 [16]) was 64% and the IC50 (HT-29 [17]) was 15 µM. For the same molecule, the Activity (HeLa [18]) was 5%, the Activity (MCF7 [19]) was 4% and the “diameter of the inhibition zone (DIZ)” value (Bacillus subtilis [20]) was “inactive”. The Activity (HeLa [21]) was 55%, the MIC (Bacillus subtilis [22]) was “inactive” and the Activity (Caco-2 [23]) was 48%. For the same molecule, the Activity (SAOS-2 [24]) was 5% and the MIC (Bacillus cereus [25]) was “inactive”.

Reference: ChEMBL document CHEMBL3297654, “Synthesis, antimicrobial and cytotoxic activities, and structure-activity relationships of gypsogenin derivatives against human cancer cells” (Eur J Med Chem, 2014)
